Data set [1] is described as follows: Clearance in Sprague-Dawley rat at 1 mg/kg, iv by LC/MS/MS analysis. The format is ADME, organism-based. To be noted: in vivo. Put shortly:
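Female Sprague−Dawley rats with femoral artery and vein catheters implanted 96−120 h beforehand; cassette dosing iv 1 mg/kg per compound in NMP/PEG200 (30:70); arterial blood into EDTA tubes at several times, frozen; LC-MS/MS vs standard curve with QCs within 70−130%; noncompartmental analysis.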

Data set [2] can be described thus: Stability in human liver microsomes at […] preincubated for 3 mins followed by NADPH addition measured after 1 hr in presence of GSH and [13C2-15N-glycine]-GSH by HPLC/MS method. It counts as ADME, microsome. To be noted: read-out: Stability. (Liver microsomes are vesicles of endoplasmic reticulum, rich in cytochrome P450 enzymes.)
Data set [3] is described as follows: Stability in rat liver microsomes at […] preincubated for 3 mins followed by NADPH addition measured after 1 hr in presence of GSH and [13C2-15N-glycine]-GSH by HPLC/MS method. The format is ADME, microsome. Conditions: read-out: Stability.
Data set [4] concerns the target T1, Signal peptide peptidase-like 2A (Mus musculus) (UniProt Q9JJF9).
T1 sequence (whole entry): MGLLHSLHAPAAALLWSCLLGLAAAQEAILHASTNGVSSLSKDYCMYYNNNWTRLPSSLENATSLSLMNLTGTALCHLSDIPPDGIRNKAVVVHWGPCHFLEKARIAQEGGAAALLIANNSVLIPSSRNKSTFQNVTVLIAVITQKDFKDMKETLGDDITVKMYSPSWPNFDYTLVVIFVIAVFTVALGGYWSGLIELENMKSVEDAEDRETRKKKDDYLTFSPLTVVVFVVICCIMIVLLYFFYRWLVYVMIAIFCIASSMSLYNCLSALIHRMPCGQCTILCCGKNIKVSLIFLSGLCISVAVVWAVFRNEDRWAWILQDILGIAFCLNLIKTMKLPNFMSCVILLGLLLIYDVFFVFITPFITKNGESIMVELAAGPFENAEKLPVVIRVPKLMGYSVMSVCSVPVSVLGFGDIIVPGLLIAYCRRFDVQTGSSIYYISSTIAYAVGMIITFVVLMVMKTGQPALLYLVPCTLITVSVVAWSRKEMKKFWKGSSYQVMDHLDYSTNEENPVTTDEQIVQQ
Put plainly: Reversible inhibition of SPPL2a in mouse A20 cells assessed as increase in CD74/p8 accumulation at 2 uM preincubated for 16 hrs followed by compound wash out measured up to 2 hrs by Western blot method. It counts as cell-based. Background: A western blot detects proteins with antibodies after separation by electrophoresis.

For data set [5], the system named is Mus musculus. Description: In vivo inhibition of SPPL2a in mouse assessed as increase in CD74/p8 accumulation in splenocytes at 100 mg/kg, po administered as single dose measured after 4 hrs by Western blot method. The format is functional, organism-based.
For data set [6], the system named is Mus musculus. Put plainly: In vivo inhibition of mouse gamma-secretase assessed as effect on Hes1 mRNA level in thymus up to 100 mg/kg, po administered as single dose by RT-PCR method. The format is organism-based. In a few lines:
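Thymus and jejunum excised into RNALater, 4 °C overnight, washed, frozen at −80 °C; total RNA from 10 mg tissue by MagNA Pure LC; Hes1 measured by TaqMan real-time PCR; significance by two-tailed heteroscedastic Student's t-test.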

The subject of data set [7] is Mus musculus. Description: Immunomodulatory activity in mouse assessed as reduction in transition T1 B cells in splenocyte at 3 to 30 mg/kg administered via oral gavage bid at 8 and 16 hrs dosing interval between first and second dose respectively for 11 days measured 16 hrs post last dose on day 12 by flow cytometry. It counts as functional, organism-based. In a few lines:
(§1)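 Mice gavaged with compound in 0.5% MC:0.5% Tween or PEG:D5W 3:1. Spleens dissociated in GentleMACS, filtered at 40 μm, ACK red-cell lysis, counted; 1 × 10^6 splenocytes stained 30 min on ice in HBSS/2% FBS/5 mM EDTA with antimouse panels for B-cell subsets (B220, CD21, CD23, IgM, IgD) or dendritic cells (PDCA1, CD11c, MHCII, lineage markers); analyzed on Fortessa flow cytometer.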

Data set [8] deals with Mus musculus. Put plainly: Dose normalized drug uptake in Balb/c mouse at 5 mg/kg, iv by LC/MS/MS analysis. To be noted: in vivo. The format is ADME, organism-based.
Data set [9] deals with Rattus norvegicus. Put plainly: Dose normalized Cmax in Wistar rat at 10 mg/kg, po bid measured up to 1 hr by LC/MS/MS analysis. It counts as ADME, organism-based, Wister. To be noted: in vivo.
A short description of data set [10]: Clearance in Wistar rat at 3 mg/kg, iv by LC/MS/MS analysis. It counts as ADME, organism-based. To be noted: in vivo.
In data set [11] the test system is Mus musculus. Description: In vivo inhibition of SPPL2a in mouse assessed as accumulation of CD74/p8 in splenocyte lysate at 10 mg/kg administered via oral gavage as single dose measured 16 hrs post dose by Western blot method relative to control. The format is functional. Put shortly:
(§2)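 Mice gavaged in 0.5% MC:0.5% Tween or PEG:D5W 3:1. Spleens dissociated, red cells lysed with ACK, 1 × 10^6 cells lysed with protease inhibitors; 18 μg lysate on 10% gel, blotted, CD74 full length and p8 detected with rat anti-mouse CD74 In-1 and Alexa488 anti-rat IgG, LiCor scan; p8/full-length ratio expressed as percent of reference compound ratio.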

For data set [12], the system named is Mus musculus. Put plainly: In vivo inhibition of SPPL2a in mouse assessed as accumulation of CD74/p8 in splenocyte lysate at 1 to 3 mg/kg administered via oral gavage as single dose measured 16 hrs post dose by Western blot method. It counts as functional, organism-based. Put shortly:
as §2

The nature of data set [13]: Total plasma concentration in mouse at 10 mg/kg administered via oral gavage measured after 16 hrs post dose by LC/MS/MS analysis. It counts as ADME, organism-based. In a few lines:
(§3)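 Mice dosed by oral gavage in 0.5% MC:0.5% Tween or PEG:D5W 3:1. 50 μL blood taken retro-orbitally into LiHep tubes; in chronically dosed animals the trough sample came before the morning dose. Kept on ice, plasma separated by centrifugation at 2823g, 5 min, stored at −20 °C until analysis.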

Data set [14] can be described thus: Total plasma concentration in mouse at 3 mg/kg administered via oral gavage measured after 16 hrs post dose by LC/MS/MS analysis. The format is ADME, organism-based. Put shortly:
as §3

Data set [15] in a line: Total concentration in Lewis rat blood at 10 mg/kg, po bid after 24 hrs by LC/MS/MS analysis. It counts as ADME, organism-based. Conditions: read-out: Drug uptake.
Data set [16] is described as follows: Drug uptake in Lewis rat spleen at 30 mg/kg, po bid after 24 hrs by LC/MS/MS analysis. It counts as ADME, organism-based. Conditions: read-out: Drug uptake.
Data set [17] is described as follows: Drug uptake in Lewis rat spleen at 10 mg/kg, po bid after 24 hrs by LC/MS/MS analysis. It counts as ADME, organism-based. To be noted: read-out: Drug uptake.
Data set [18] concerns Mus musculus. Description: Immunomodulatory activity in mouse assessed as reduction in myloid dendritic cells in splenocyte administered via oral gavage bid at 8 and 16 hrs dosing interval between first and second dose respectively for 11 days measured 16 hrs post last dose on day 12 by B220 staining based flow cytometry. The format is functional, cell-based. Background: In flow cytometry, cells or beads pass a laser one at a time.

Data set [19] deals with Mus musculus. Description: Immunomodulatory activity in mouse assessed as reduction in plasmacytoid dendritic cells in splenocyte at 3 to 30 mg/kg administered via oral gavage bid at 8 and 16 hrs dosing interval between first and second dose respectively for 11 days measured 16 hrs post last dose on day 12 by B220 staining based flow cytometry. The format is functional, organism-based. In a few lines:
as §1

Data set [20] has as its system Plasma. Description: Cmin in mouse plasma at 10 mg/kg, po bid administered at 8 and 16 hrs dosing interval between first and second dose respectively for 11 days measured predose on day 12 by LC/MS/MS analysis. Conditions: in vivo, read-out: Cmin. It counts as ADME, organism-based. Put shortly: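 Mice gavaged bid in 0.5% MC:0.5% Tween or PEG:D5W 3:1; trough sample taken before the morning dose; 50 μL retro-orbital blood into LiHep tubes, kept on ice, plasma separated at 2823g for 5 min, stored at −20 °C until analysis.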

Calls of active or inactive are those of the source. The calls are words filed in the database; no cut-off is given here.

What is called clearance is a measure of how efficiently the substance is removed, as volume per time. The low end stands for a low capacity for elimination, the high end for a high capacity for elimination. The compound `Cc1ccccc1NC(=O)C[C@@H](C)C(=O)N[C@@H]1C(=O)N2CCCN2Cc2ccccc21` had a clearance in [1] of 45 mL/min/kg. Besides, the remaining at 1 h is 70.8% in data set [2] and 93.2% in [3]. Besides, the inhibition result in data set [4] was “Active”. In data set [5], the outcome was Active. Further, the Activity entry in data set [6] is “Non-Toxic”.

By inhibition in vivo is commonly meant the change of the read-out against control, counted positive when it falls. As to `Cc1ncc(F)cc1NC(=O)C[C@H](C(=O)N[C@@H]1C(=O)N2CC3(CC3)CN2C(=O)c2ccccc21)C1CC1`, the result in data set [7] was Active. In data set [8], this compound had a Druguptake/dose of 264 nM. The compound further had a Cmax/dose in data set [9] of 805 nM. Besides, the clearance in data set [10] was determined as 6 mL/min/kg. The inhibition in vivo at 10 mg/kg in data set [11] was found to be 50%. The inhibition entry in data set [12] is “inactive”. In addition, the concentration at 16 h came out at 11.8 nM in data set [13] and 0.8 nM in data set [14]. Further, the values for the concentration at 24 h in data set [15], in [16] and in data set [17] were 1390 nM, 4450 nM and 2400 nM, respectively. The Activity entry in data set [18] is “Dose-dependent effect”. The result in data set [19] was inactive. Further, the concentration in [20] is 66 nM.

These data come from ChEMBL document CHEMBL4043282, “Discovery of the First Potent, Selective, and Orally Bioavailable Signal Peptide Peptidase-Like 2a (SPPL2a) Inhibitor Displaying Pronounced Immunomodulatory Effects In Vivo” (J Med Chem, 2018).
